Measured values from ChEMBL document CHEMBL1142890, “Structure-antibacterial activity of arylcarbonyl- and arylsulfonyl-piperazine 5-triazolylmethyl oxazolidinones” (2007).
Converted amounts (≈) assume the structure as drawn.

Assays:
Staphylococcus aureus [1] = experiment: Antimicrobial activity against methicillin-susceptible Staphylococcus aureus by agar dilution method; type: functional
Outline: (§1)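 Agar dilution per CLSI on Mueller-Hinton agar, test agents at 0.12 to 8 µg/ml; test compounds dissolved in 20% water in DMSO, linezolid in 40% water in ethanol, vancomycin in water. Clinical isolates inoculated at final 10^7 CFU/ml, incubated 35 °C for 18 h. MIC = lowest concentration completely inhibiting growth; reported as range across isolates.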

Streptococcus pneumoniae = experiment: Antimicrobial activity against Streptococcus pneumoniae by agar dilution method; type: functional
Outline: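 Agar dilution per CLSI on Mueller–Hinton agar holding drug dilutions from 0.12 to 8 µg/ml. Staphylococci and enterococci tested on plain MH agar, S. pneumoniae on MH agar with 5% sheep blood. Test compounds dissolved in 20% water in DMSO. Inoculum 10⁷ CFU/ml, incubated 35 °C for 18 h. MIC was the lowest concentration giving complete growth inhibition.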

Staphylococcus aureus [2] = experiment: Antimicrobial activity against methicillin-resistant Staphylococcus aureus by agar dilution method; type: functional; outline: as §1
Escherichia coli = experiment: Antimicrobial activity against Escherichia coli ATCC 25922; type: functional
Staphylococcus [3] = experiment: Antimicrobial activity against methicillin-susceptible coagulase-negative staphylococcus by agar dilution method; type: functional; outline: as §1
Haemophilus influenzae = experiment: Antimicrobial activity against Haemophilus influenzae; type: functional
Enterococcus [4] = experiment: Antimicrobial activity against vancomycin-resistant Enterococcus by agar dilution method; type: functional; outline: as §1
Staphylococcus aureus [5] = experiment: Antimicrobial activity against Staphylococcus aureus ATCC 25923 by agar dilution method
Staphylococcus [6] = experiment: Antimicrobial activity against methicillin-resistant coagulase-negative Staphylococcus by agar dilution method; type: functional; outline: as §1
Moraxella catarrhalis = experiment: Antimicrobial activity against Moraxella catarrhalis; type: functional
Staphylococcus aureus [7] = experiment: Antimicrobial activity against Staphylococcus aureus ATCC 25922 in presence of 50% human plasma […]; type: functional; settings: ATCC 25923, Plasma, in the assay text read “ATCC 25923” for “ATCC 25922”
Outline: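 S. aureus ATCC 25923 tested in Mueller–Hinton broth supplemented with 50% human plasma. Test compounds dissolved in 20% water in DMSO. Inoculum 10⁷ CFU/ml, incubated 35 °C for 18 h. MIC was the lowest concentration completely inhibiting growth.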

Enterococcus [8] = experiment: Antimicrobial activity against vancomycin-sensitive Enterococcus by agar dilution method; type: functional; outline: as §1

Row | Structure (SMILES) | MIC (Staphylococcus aureus [1]) | MIC (Streptococcus pneumoniae) | MIC (Staphylococcus aureus [2]) | MIC (Escherichia coli) | MIC (Staphylococcus [3]) | MIC (Haemophilus influenzae) | MIC (Enterococcus [4]) | MIC (Staphylococcus aureus [5]) | MIC (Staphylococcus [6]) | MIC (Moraxella catarrhalis) | MIC (Staphylococcus aureus [7]) | MIC (Enterococcus [8])
1 | O=C(c1ccco1)N1CCN(c2ccc(N3C[C@H](Cn4ccnn4)OC3=O)cc2F)CC1 | 0.5 µg/mL (≈ 1.14 µM) | 0.25 µg/mL (≈ 0.568 µM) | 0.5 µg/mL (≈ 1.14 µM) | ≥ 8 µg/mL | 0.25 µg/mL (≈ 0.568 µM) | ≥ 8 µg/mL | 0.5 µg/mL (≈ 1.14 µM) | 1 µg/mL (≈ 2.27 µM) | 0.25 µg/mL (≈ 0.568 µM) | ≥ 8 µg/mL | 4 µg/mL | 0.5 µg/mL (≈ 1.14 µM)
2 | CC(=O)NC[C@H]1CN(c2ccc(N3CCOCC3)c(F)c2)C(=O)O1 [LINEZOLID] | 1 µg/mL (≈ 2.96 µM) | – | 0.5 µg/mL (≈ 1.48 µM) | ≥ 8 µg/mL | 0.25 µg/mL (≈ 0.741 µM) | ≥ 8 µg/mL | 2 µg/mL (≈ 5.93 µM) | – | 1 µg/mL (≈ 2.96 µM) | ≥ 8 µg/mL | – | 0.5 µg/mL (≈ 1.48 µM)
3 | CN[C@H](CC(C)C)C(=O)N[C@H]1C(=O)N[C@@H](CC(N)=O)C(=O)N[C@H]2C(=O)N[C@H]3C(=O)N[C@H](C(=O)N[C@H](C(=O)O)c4cc(O)cc(O)c4-c4cc3ccc4O)[C@H](O)c3ccc(c(Cl)c3)Oc3cc2cc(c3O[C@@H]2O[C@H](CO)[C@@H](O)[C@H](O)[C@H]2O[C@H]2C[C@](C)(N)[C@H](O)[C@H](C)O2)Oc2ccc(cc2Cl)[C@H]1O [VANCOMYCIN] | – | 0.5 µg/mL (≈ 0.345 µM) | – | ≥ 8 µg/mL | 1 µg/mL (≈ 0.69 µM) | ≥ 8 µg/mL | > 64 µg/mL | – | 1 µg/mL (≈ 0.69 µM) | ≥ 8 µg/mL | – | 0.25 µg/mL (≈ 0.173 µM)
4 | Cc1ccccc1C(=O)N1CCN(c2ccc(N3C[C@H](Cn4ccnn4)OC3=O)cc2F)CC1 | 0.5 µg/mL (≈ 1.08 µM) | 1 µg/mL (≈ 2.15 µM) | 0.5 µg/mL (≈ 1.08 µM) | ≥ 8 µg/mL | 0.5 µg/mL (≈ 1.08 µM) | ≥ 8 µg/mL | 1 µg/mL (≈ 2.15 µM) | 2 µg/mL (≈ 4.31 µM) | 0.5 µg/mL (≈ 1.08 µM) | ≥ 8 µg/mL | 8 µg/mL | 1 µg/mL (≈ 2.15 µM)
5 | O=C1O[C@@H](Cn2ccnn2)CN1c1ccc(N2CCOCC2)c(F)c1 | 0.5 µg/mL (≈ 1.44 µM) | 0.5 µg/mL (≈ 1.44 µM) | 0.5 µg/mL (≈ 1.44 µM) | ≥ 8 µg/mL | 0.5 µg/mL (≈ 1.44 µM) | ≥ 8 µg/mL | 1 µg/mL (≈ 2.88 µM) | 1 µg/mL (≈ 2.88 µM) | 0.5 µg/mL (≈ 1.44 µM) | ≥ 8 µg/mL | 1 µg/mL | 0.5 µg/mL (≈ 1.44 µM)
6 | O=C(C(=O)N1CCN(c2ccc(N3C[C@H](Cn4ccnn4)OC3=O)cc2F)CC1)c1cccs1 | 0.25 µg/mL (≈ 0.516 µM) | 0.25 µg/mL (≈ 0.516 µM) | 0.25 µg/mL (≈ 0.516 µM) | ≥ 8 µg/mL | 0.25 µg/mL (≈ 0.516 µM) | ≥ 8 µg/mL | 0.25 µg/mL (≈ 0.516 µM) | 0.5 µg/mL (≈ 1.03 µM) | 0.25 µg/mL (≈ 0.516 µM) | ≥ 8 µg/mL | 2 µg/mL | 0.5 µg/mL (≈ 1.03 µM)
7 | Cc1ccc(C(=O)N2CCN(c3ccc(N4C[C@H](Cn5ccnn5)OC4=O)cc3F)CC2)cc1 | 0.5 µg/mL (≈ 1.08 µM) | 2 µg/mL (≈ 4.31 µM) | 0.5 µg/mL (≈ 1.08 µM) | ≥ 8 µg/mL | 0.5 µg/mL (≈ 1.08 µM) | ≥ 8 µg/mL | 0.5 µg/mL (≈ 1.08 µM) | 1 µg/mL (≈ 2.15 µM) | 0.5 µg/mL (≈ 1.08 µM) | ≥ 8 µg/mL | 8 µg/mL | 1 µg/mL (≈ 2.15 µM)
8 | O=C(c1ccccc1)N1CCN(c2ccc(N3C[C@H](Cn4ccnn4)OC3=O)cc2F)CC1 | 0.25 µg/mL (≈ 0.555 µM) | 1 µg/mL (≈ 2.22 µM) | 0.25 µg/mL (≈ 0.555 µM) | ≥ 8 µg/mL | 0.25 µg/mL (≈ 0.555 µM) | ≥ 8 µg/mL | 0.25 µg/mL (≈ 0.555 µM) | 1 µg/mL (≈ 2.22 µM) | 0.25 µg/mL (≈ 0.555 µM) | ≥ 8 µg/mL | 1 µg/mL | 0.25 µg/mL (≈ 0.555 µM)
9 | O=C(c1ccc(F)cc1)N1CCN(c2ccc(N3C[C@H](Cn4ccnn4)OC3=O)cc2F)CC1 | 0.5 µg/mL (≈ 1.07 µM) | 0.5 µg/mL (≈ 1.07 µM) | 0.5 µg/mL (≈ 1.07 µM) | ≥ 8 µg/mL | 0.5 µg/mL (≈ 1.07 µM) | ≥ 8 µg/mL | 0.5 µg/mL (≈ 1.07 µM) | 1 µg/mL (≈ 2.13 µM) | 0.5 µg/mL (≈ 1.07 µM) | ≥ 8 µg/mL | 4 µg/mL | 1 µg/mL (≈ 2.13 µM)
10 | Cc1cccc(S(=O)(=O)N2CCN(c3ccc(N4C[C@H](Cn5ccnn5)OC4=O)cc3F)CC2)c1 | 4 µg/mL (≈ 7.99 µM) | 2 µg/mL (≈ 4 µM) | 2 µg/mL (≈ 4 µM) | ≥ 8 µg/mL | 2 µg/mL (≈ 4 µM) | ≥ 8 µg/mL | – | > 8 µg/mL | 2 µg/mL (≈ 4 µM) | ≥ 8 µg/mL | > 8 µg/mL | > 8 µg/mL
11 | COc1ccccc1C(=O)N1CCN(c2ccc(N3C[C@H](Cn4ccnn4)OC3=O)cc2F)CC1 | 0.5 µg/mL (≈ 1.04 µM) | 1 µg/mL (≈ 2.08 µM) | 1 µg/mL (≈ 2.08 µM) | ≥ 8 µg/mL | 0.25 µg/mL (≈ 0.52 µM) | ≥ 8 µg/mL | 1 µg/mL (≈ 2.08 µM) | 1 µg/mL (≈ 2.08 µM) | 0.25 µg/mL (≈ 0.52 µM) | ≥ 8 µg/mL | 4 µg/mL | 1 µg/mL (≈ 2.08 µM)
